{"source": "paper PMC5707466", "about": "(Chemical Science, 2015)", "key": {"[1]": {"assay": "SPR monitoring of sucrose diffusion/equilibration in dialysis chamber", "format": "physicochemical", "settings": "for t eff unstirred (experimental): passive mixing, fit of SPR data with eqn (2); for experimental effective diffusion time: unstirred", "procedure,_shortened": "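The dialysis chamber was a PDMS spacer (150 μm–1.0 mm) on the gold prism, filled with PBS and topped by a 0.4 μm-pore membrane. The sensor carried a 3-MPA-LHDLHD-OH monolayer. Sucrose was injected into the reservoir, and the SPR response was followed in the sensing chamber. Neither chamber was stirred, so mixing was by diffusion only. Effective diffusion time was fitted with c = ceq(1 – e^(–t/teff)).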"}, "[2]": {"assay": "Theoretical effective diffusion through microporous membrane", "settings": "200 nm membrane pore radius", "procedure,_shortened": "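This is a calculation, not a measurement: Deff/D0 through the membrane was computed with the Renkin equation from hydrodynamic radius (RH) and pore radius (RP), with a membrane pore diameter of 0.4 μm. Theoretical effective diffusion times assumed continuous stirring of the chambers.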"}, "[3]": {"assay": "SPR calibration with sucrose solutions", "format": "physicochemical", "settings": "absence of the microporous membrane; calibration slope", "procedure,_shortened": "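The SPR instrument was calibrated without the microporous membrane by successive injections of sucrose solutions with refractive indices from 1.33772 to 1.35589. Sensitivity is the response per refractive index unit (nm/RIU).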"}, "[4]": {"settings": "with microporous membrane"}, "[5]": {"target": "T1, CD36 (Homo sapiens, UniProt P16671)", "T1 sequence (P16671 whole entry)": "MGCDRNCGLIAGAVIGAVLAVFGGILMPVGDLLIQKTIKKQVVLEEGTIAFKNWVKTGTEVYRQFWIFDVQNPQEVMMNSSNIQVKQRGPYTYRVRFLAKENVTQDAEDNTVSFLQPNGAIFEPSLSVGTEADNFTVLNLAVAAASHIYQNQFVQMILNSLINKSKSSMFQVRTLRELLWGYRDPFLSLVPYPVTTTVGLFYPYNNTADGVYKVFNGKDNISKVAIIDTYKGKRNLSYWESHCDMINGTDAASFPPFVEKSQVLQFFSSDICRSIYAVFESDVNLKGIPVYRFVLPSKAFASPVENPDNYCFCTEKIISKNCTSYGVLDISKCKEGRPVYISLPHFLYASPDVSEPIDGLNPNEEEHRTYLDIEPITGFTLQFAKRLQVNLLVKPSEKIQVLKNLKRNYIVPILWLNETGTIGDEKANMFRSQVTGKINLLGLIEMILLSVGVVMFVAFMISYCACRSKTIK", "settings": "saline solution (stated for DBG178); CD36 SPR biosensor; cited from earlier work"}, "[6]": {"target": "T1, CD36", "assay": "CD36 SPR biosensor without dialysis chamber", "format": "binding", "settings": "matrix not stated"}, "[7]": {"target": "T1, CD36", "assay": "CD36 SPR biosensor with dialysis chamber", "format": "binding", "settings": "for SPR signal change: 10 μM peptide, buffer (PBS), CD36 sensor", "procedure,_shortened": "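Hexahistidine-tagged CD36 was captured by Cu2+ chelation on a 3-MPA-LHDLHD-OH monolayer. The monolayer was self-assembled overnight, then NTA-coupled via EDC/NHS. A PDMS spacer was filled with PBS and capped with a 0.4 μm-pore membrane. Peptide in PBS, untreated serum or whole blood was injected into the reservoir for 90 min per concentration. Triplicates ran in separate sensing chambers, with blank serum/blood in the reference channel and background subtracted.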"}, "[8]": {"target": "hexahistidine-tagged type B scavenger receptor CD36 (cluster of differentiation 36) (UniProt P16671)", "sequence (P16671 whole entry)": "as above", "assay": "SPR"}, "[9]": {"target": "hexahistidine-tagged type B scavenger receptor CD36 (cluster of differentiation 36) (UniProt P16671)", "assay": "SPR", "remark": "listed apart in the source"}, "[10]": {"target": "hexahistidine-tagged type B scavenger receptor CD36 (cluster of differentiation 36) (UniProt P16671)", "assay": "SPR", "remark": "listed apart in the source"}}, "note": "Where two headings read alike, the source gives them in different places. Where no end group is shown, it is not given here. [ ]: non-standard residue; d: D form. AzaTyr = not defined here"}
{"molecule": "OC[C@H]1O[C@@](CO)(O[C@H]2O[C@H](CO)[C@@H](O)[C@H](O)[C@H]2O)[C@@H](O)[C@@H]1O", "note": "[Sucrose, sucrose]", "values": [{"measurement": "t eff unstirred (experimental)", "setting": "[1]; spacer 0.15 mm", "result": 5529, "unit": "s"}, {"measurement": "t eff unstirred (experimental)", "setting": "[1]; spacer 0.30 mm", "result": 9892, "unit": "s"}, {"measurement": "t eff unstirred (experimental)", "setting": "[1]; spacer 0.60 mm", "result": "26 590 s"}, {"measurement": "experimental effective diffusion time", "setting": "[1]; spacer 1 mm (1000 μm), b26 prints unit as hours", "result": 15.5, "unit": "h"}, {"measurement": "t eff unstirred (experimental)", "setting": "[1]; spacer 1.00 mm", "result": "55 687 s"}, {"measurement": "experimental effective diffusion time", "setting": "[1]; spacer 150 μm", "result": 1.5, "unit": "h"}, {"measurement": "increase in equilibration time of the sensing chamber in absence of mixing", "setting": "[1]; spacer 150 μm, unstirred experimental vs stirred theoretical", "result": 300, "unit": "fold"}, {"measurement": "RH/RP", "setting": "[2]", "result": 0.00235}, {"measurement": "SPR sensitivity without microporous membrane", "setting": "[3]", "result": 2221, "unit": "nm/RIU"}]}
{"molecule": "BSA: bovine serum albumin (BSA) (MW = 66.4 kDa)", "values": [{"measurement": "diffusion time required to observe a significant SPR response / large shift", "setting": "[4]", "result": "~8", "unit": "h"}]}
{"molecule": "His-D-Trp-Ala-AzaTyr-D-Phe-Lys-NH2 [DBG178]", "values": [{"measurement": "Kd", "setting": "[5]", "result": 5, "unit": "µM"}, {"measurement": "SPR response without the dialysis chamber", "setting": "[6]; 8.75 μM, no dialysis chamber", "result": "0.71 ± 0.10", "unit": "nm"}, {"measurement": "SPR response without the microporous membrane", "setting": "[6]; highest concentration", "result": 0.89, "unit": "nm"}, {"measurement": "SPR response", "setting": "[7]; 7.5 μM, human serum, dialysis chamber, 90 min, reference-subtracted, triplicate", "result": "0.49 ± 0.02", "unit": "nm"}, {"measurement": "SPR signal change", "setting": "[7]; dialysis chamber", "result": "0.28 ± 0.11", "unit": "nm"}, {"measurement": "concentrations that could not be detected", "setting": "[7]; dialysis chamber, saline/PBS, 90 min per concentration", "result": "below 5 μM"}, {"measurement": "difference in SPR response with vs without dialysis chamber", "setting": "[7]; highest concentration", "result": 12, "unit": "%"}, {"measurement": "SPR response with the microdialysis chamber", "setting": "[7]; highest concentration, matrix not stated", "result": 0.78, "unit": "nm"}, {"measurement": "calibration curve signal in human serum (in words)", "setting": "[7]; human serum vs PBS, same concentration range, Fig. 3", "result": "increased in signal compared to PBS"}, {"measurement": "SPR response at nanomolar concentrations", "setting": "[7]; nanomolar range, dialysis chamber", "result": "below the detection limit of the SPR sensor"}, {"measurement": "analysis time sufficient to reach equilibrium of the SPR sensor", "setting": "[7]; whole blood, dialysis chamber, Fig. SI4", "result": 90, "unit": "min"}, {"measurement": "SPR response in whole blood (in words)", "setting": "[7]; whole human blood, 5, 7.5 and 10 μM, vs human serum, Fig. 3", "result": "in great agreement with human serum"}]}
{"molecule": "His-D-Trp-AzaLeu-Trp-D-Phe-Ala-NH2 [CP-2B(i), reference compound]", "values": [{"measurement": "Kd", "setting": "[5]", "result": 31, "unit": "µM"}, {"measurement": "SPR signal change", "setting": "[7]; dialysis chamber", "result": "–0.073 ± 0.030 nm"}]}
{"molecule": "H[dW]A[AzaTyr][dF]K-NH2 (reading uncertain; also: printed as His-D-Trp-Ala-AzaTyr-D-Phe-Lys-NH2)", "note": "[DBG178 (His-D-Trp-Ala-AzaTyr-D-Phe-Lys-NH2)]", "values": [{"measurement": "SPR response at 7.5 uM", "setting": "[8]", "result": 0.46, "unit": "nm"}, {"measurement": "SPR response at the highest concentration", "setting": "[9]", "result": 0.78, "unit": "nm"}, {"measurement": "Kd", "setting": "[10]", "result": 17, "unit": "µM"}, {"measurement": "SPR response at 7.5 uM", "setting": "[10]", "result": 0.49, "unit": "nm"}, {"measurement": "SPR response at 8.75 uM", "setting": "[10]", "result": 0.71, "unit": "nm"}, {"measurement": "SPR response at the highest concentration", "setting": "[10]", "result": 0.89, "unit": "nm"}, {"measurement": "SPR signal change at 10 uM", "setting": "[10]", "result": 0.28, "unit": "nm"}]}
